The text below walks through data of ChEMBL document CHEMBL4368938, “Design, synthesis and biological evaluation of inhibitors of cathepsin K on dedifferentiated chondrocytes” (Bioorg Med Chem, 2019).

The source made the active and inactive calls. The calls are words filed in the database; no cut-off is given here.

For data set [1], the target named is T1, Cathepsin K (Mus musculus) (UniProt P55097).
T1 sequence (whole entry): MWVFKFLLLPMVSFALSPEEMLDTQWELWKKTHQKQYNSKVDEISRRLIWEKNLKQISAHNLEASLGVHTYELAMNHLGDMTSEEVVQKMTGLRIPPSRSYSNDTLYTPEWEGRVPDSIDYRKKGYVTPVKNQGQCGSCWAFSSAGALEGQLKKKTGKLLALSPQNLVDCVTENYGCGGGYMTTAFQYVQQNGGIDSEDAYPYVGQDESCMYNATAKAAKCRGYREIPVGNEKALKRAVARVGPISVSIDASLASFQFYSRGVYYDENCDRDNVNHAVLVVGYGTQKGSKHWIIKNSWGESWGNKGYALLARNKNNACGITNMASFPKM
Nature of the data set: Inhibition of cathepsin K in mouse Primary chondrocytes derived after 2 passages at 1 uM after 24 hrs by Coomassie blue staining-based zymography assay. Format: cell-based. The essentials: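 Chondrocyte lysates in pH 7.5 extraction buffer. Equal protein resolved on 12% SDS gels containing 2 mg/mL gelatin. Renatured in Tris/glycerol, then developed in pH 6.0 100 mM sodium phosphate with 1 mM EDTA and 2 mM DTT. After 30 min, buffer exchanged for fresh buffer with 0.1% DMSO ± inhibitor for 24 h at 37 °C. Coomassie stain and destain; lysis zones indicate activity.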

Data set [2] deals with T1, Cathepsin K (Mus musculus). The data set is described as follows: Inhibition of cathepsin K in mouse Primary chondrocytes derived after 2 passages at 0.1 to 1 uM using Z-GPR-4MbetaNA as substrate by fluorescence assay relative to control. In kind it is cell-based. The essentials: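 Lysates of passaged primary chondrocytes in zymography extraction buffer. Incubated with Z-GPR-4MβNA (1 mg/mL), and released 4MβNA captured with 10 μM 5-nitrosalicylaldehyde. Fluorescence read at ex 488/em 525 nm, at least three reads per condition. Activity taken as (control − sample fluorescence) normalized to Bradford protein. Three independent experiments in triplicate.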

Data set [3] deals with 72 kDa type IV collagenase (Mus musculus) (UniProt P33434). Nature of the data set: Inhibition of MMP2 in mouse Primary chondrocytes derived after 2 passages at 1 uM after 24 hrs by Coomassie blue staining-based zymography assay. In kind it is cell-based. The procedure, abridged: (§1)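 Gelatin zymography of extracellular medium from primary mouse chondrocytes. Medium collected in pH 7.5 Tris/EGTA/Triton extraction buffer, and equal protein run on 8% SDS gels with 1.2 mg/mL gelatin. Renatured in Tris/20% glycerol (2 × 45 min), then pH 7.4 Tris/NaCl/5 mM CaCl2 buffer. After 30 min, fresh buffer with 0.1% DMSO ± inhibitor for 24 h at 37 °C. Coomassie stained; clear bands scored. Triplicate.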

In data set [4] the target is Matrix metalloproteinase-9 (Mus musculus) (UniProt P41245). The data set is described as follows: Inhibition of MMP9 in mouse Primary chondrocytes derived after 2 passages at 1 uM after 24 hrs by Coomassie blue staining-based zymography assay. Format: cell-based. The procedure, abridged: as §1
For data set [5], the species on record is Mus musculus. Nature of the data set: Inhibition of aggrecanase in mouse Primary chondrocytes derived after 0 passages assessed as effect on measuring sGAG content at 1 uM by Alcian blue staining-based assay. In kind it is cell-based.
Data set [6] concerns MG-63. Nature of the data set: Cytotoxicity against human MG63 cells assessed as reduction in cell viability at 0.001 to 5 uM after 3 days by MTT assay. To be noted: mg-63, 72 h. In kind it is cell-based. The essentials:
(§2)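 Cells plated at 60000/well (primary chondrocytes from epiphyseal cartilage of 5-6 day-old SWISS mice) or 100 000/well (MG-63, MOVAS cell lines). Grown in DMEM with 10% FBS plus penicillin/streptomycin, with or without inhibitor, for 3 days up to confluence. MTT 0.125 mg/mL final for 4 h, then DMSO solubilization and A570 read. Normalized to 0.1% DMSO control as 100%. Three sample pools, each in triplicate (n = 9).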

Data set [7] can be described thus: Cytotoxicity against mouse MOVAS1 cells assessed as reduction in cell viability at 0.001 to 5 uM after 3 days by MTT assay. In kind it is cell-based. To be noted: 72 h. The procedure, abridged:
as §2

The species entered for data set [8] is Mus musculus. The data set is described as follows: Inhibition of aggrecanase in mouse Primary chondrocytes derived after 2 passages assessed as effect on measuring sGAG content at 1 uM by Alcian blue staining-based assay. In kind it is cell-based. The procedure, abridged:
(§3)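 Passaged primary chondrocytes cultured ± inhibitor. Washed in PBS, fixed in 4% formaldehyde for 30 min at RT, then stained 30 min with 1% Alcian blue in 0.1 N HCl. Dye extracted with 33% isopropanol in 4.0 mol/L GnCl and A595 measured. Three independent experiments in triplicate.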

The target in data set [9] is Cathepsin S (Homo sapiens, UniProt P25774). The data set is described as follows: Inhibition of recombinant human cathepsin S expressed in Escherichia coli.
Data set [10] in a line: Cytotoxicity against mouse Primary chondrocytes assessed as reduction in cell viability at 0.001 to 5 uM after 3 days by MTT assay. To be noted: 72 h. The procedure, abridged: as §2
In general terms: Tetrazolium dyes change colour on reduction, which living cells bring about.

Data set [11] has as its target Procathepsin L (Homo sapiens, UniProt P07711). The data set is described as follows: Inhibition of human liver cathepsin L.
The species entered for data set [12] is Mus musculus. Nature of the data set: Inhibition of aggrecanase in mouse Primary chondrocytes derived after 1 passages assessed as effect on measuring sGAG content at 1 uM by Alcian blue staining-based assay. In kind it is cell-based. The essentials:
as §3

The target of data set [13] is T2, Cathepsin K (Homo sapiens, UniProt P43235).
T2 sequence (P43235 whole entry): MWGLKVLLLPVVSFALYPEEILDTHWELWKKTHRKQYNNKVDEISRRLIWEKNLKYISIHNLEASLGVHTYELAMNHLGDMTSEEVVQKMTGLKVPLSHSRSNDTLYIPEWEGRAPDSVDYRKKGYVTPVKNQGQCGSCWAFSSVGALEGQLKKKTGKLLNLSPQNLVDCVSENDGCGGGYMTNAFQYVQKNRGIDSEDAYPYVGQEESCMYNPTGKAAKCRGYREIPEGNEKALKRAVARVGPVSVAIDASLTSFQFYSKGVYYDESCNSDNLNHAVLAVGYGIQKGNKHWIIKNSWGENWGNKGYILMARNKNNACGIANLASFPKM
The data set is described as follows: Inhibition of recombinant His-tagged human cathepsin K expressed in Escherichia coli.

72 kDa type IV collagenase (Mus musculus), sequence (P33434 whole entry): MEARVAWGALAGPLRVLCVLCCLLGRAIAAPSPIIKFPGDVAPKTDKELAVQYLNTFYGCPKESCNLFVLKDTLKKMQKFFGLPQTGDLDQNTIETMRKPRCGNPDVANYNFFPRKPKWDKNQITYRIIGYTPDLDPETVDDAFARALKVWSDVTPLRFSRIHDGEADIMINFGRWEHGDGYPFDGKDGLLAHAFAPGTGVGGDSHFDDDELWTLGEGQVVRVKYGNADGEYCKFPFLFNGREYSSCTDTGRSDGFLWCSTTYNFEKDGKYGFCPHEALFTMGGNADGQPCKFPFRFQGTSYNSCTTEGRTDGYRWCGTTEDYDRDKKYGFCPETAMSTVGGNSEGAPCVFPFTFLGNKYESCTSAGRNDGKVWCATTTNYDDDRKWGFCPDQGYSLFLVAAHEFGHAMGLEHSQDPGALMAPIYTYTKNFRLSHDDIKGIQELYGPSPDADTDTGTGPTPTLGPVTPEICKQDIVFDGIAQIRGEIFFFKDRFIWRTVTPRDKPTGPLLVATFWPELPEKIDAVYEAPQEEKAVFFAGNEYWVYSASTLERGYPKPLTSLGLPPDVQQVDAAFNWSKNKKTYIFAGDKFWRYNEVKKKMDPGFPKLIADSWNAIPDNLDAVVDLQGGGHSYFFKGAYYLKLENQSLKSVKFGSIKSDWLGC
Matrix metalloproteinase-9 (Mus musculus), sequence (P41245 whole entry): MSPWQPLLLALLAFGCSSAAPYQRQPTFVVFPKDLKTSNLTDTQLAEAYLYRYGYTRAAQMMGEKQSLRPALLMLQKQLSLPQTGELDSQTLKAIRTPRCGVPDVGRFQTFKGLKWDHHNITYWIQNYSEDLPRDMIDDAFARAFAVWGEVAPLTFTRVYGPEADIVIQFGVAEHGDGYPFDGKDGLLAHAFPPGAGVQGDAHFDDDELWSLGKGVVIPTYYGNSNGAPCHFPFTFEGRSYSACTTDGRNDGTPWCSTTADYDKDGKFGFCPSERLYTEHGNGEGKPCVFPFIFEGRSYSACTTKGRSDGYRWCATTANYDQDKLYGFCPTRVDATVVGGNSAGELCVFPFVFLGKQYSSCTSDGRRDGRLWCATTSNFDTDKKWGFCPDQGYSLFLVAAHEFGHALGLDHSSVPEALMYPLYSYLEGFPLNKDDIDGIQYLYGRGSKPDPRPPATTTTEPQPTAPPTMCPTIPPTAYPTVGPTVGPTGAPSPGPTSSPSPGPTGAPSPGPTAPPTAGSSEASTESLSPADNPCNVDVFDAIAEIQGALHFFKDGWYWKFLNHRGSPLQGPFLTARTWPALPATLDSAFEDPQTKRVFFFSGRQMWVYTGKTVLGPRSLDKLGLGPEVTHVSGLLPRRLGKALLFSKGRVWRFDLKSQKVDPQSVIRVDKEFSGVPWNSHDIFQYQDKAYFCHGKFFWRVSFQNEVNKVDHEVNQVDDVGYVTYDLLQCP
Procathepsin L, sequence (P07711 whole entry): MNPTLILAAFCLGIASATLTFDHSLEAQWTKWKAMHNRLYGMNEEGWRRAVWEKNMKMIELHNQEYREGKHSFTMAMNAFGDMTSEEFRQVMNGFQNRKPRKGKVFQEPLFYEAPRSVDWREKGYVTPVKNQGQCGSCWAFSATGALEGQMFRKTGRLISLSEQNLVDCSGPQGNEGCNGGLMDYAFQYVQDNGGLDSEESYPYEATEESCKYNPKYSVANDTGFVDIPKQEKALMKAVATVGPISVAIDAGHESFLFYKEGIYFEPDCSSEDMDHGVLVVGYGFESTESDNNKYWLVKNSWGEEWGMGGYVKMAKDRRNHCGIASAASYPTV
Cathepsin S, sequence (P25774 whole entry): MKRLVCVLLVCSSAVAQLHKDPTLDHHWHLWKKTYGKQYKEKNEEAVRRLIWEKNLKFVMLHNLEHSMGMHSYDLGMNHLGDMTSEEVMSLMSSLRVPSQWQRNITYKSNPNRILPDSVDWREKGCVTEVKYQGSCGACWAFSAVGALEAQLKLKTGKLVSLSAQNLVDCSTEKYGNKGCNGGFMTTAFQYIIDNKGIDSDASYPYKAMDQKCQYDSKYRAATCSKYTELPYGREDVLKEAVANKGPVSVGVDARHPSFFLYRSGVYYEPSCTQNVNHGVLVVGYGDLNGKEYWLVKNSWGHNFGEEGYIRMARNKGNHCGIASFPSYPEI

As usually defined, the inhibition is the change of the read-out against control, counted positive when it falls. With `CC(C)(F)C[C@H](N[C@@H](c1ccc(-c2ccc(S(C)(=O)=O)cc2)cc1)C(F)(F)F)C(=O)NC1(C#N)CC1`, the inhibition entry in [1] was “Active”. Moreover, the inhibition in data set [2] was 19 to 30%. Further, the inhibition result in data set [3] and in data set [4] was “inactive” in each case.
In general, IC50 refers to the concentration needed to halve the response being measured. For orientation: Ki means a dissociation constant, usually derived from enzyme kinetics or from competition with a known ligand. Turning to `CC(C)CC(C(=O)N(C)N(C)C#N)c1cccc(-c2ccc(S(C)(=O)=O)cc2)c1` (racemic), in data set [1], the inhibition result was “Active”. The inhibition entry in data set [5], in data set [8], in data set [3], in data set [4] and in data set [12] was “inactive” in each case. The Activity result in [6], in data set [7] and in data set [10] was “Non-Toxic” throughout. The compound also showed an inhibition in data set [2] of 30 to 40%. The IC50 was found to be 1.02 µM in data set [9], 2.71 µM in data set [11] and 0.015 µM in data set [13]. The values for the Ki in data set [9], in data set [11] and in data set [13] were 0.735 µM, 0.406 µM and 0.00721 µM, respectively.
